Assay outcomes (PubChem BioAssay)
CHT PAM: CHT positive allosteric modulators, primary screen, cell-based, membrane potential dye, choline EC20; B-score at 10 µM; 310,000 tested, 0.49% active; CHT-expressing cells; active compounds read high; LV-AA mutant CHT in HEK293 cells; High affinity choline transporter 1 (Homo sapiens), Q9GZV3;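 active = initial fluorescence not abnormally high and integrated response B-score, plate-corrected, over 3 SD above library mean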
CHT inh: inhibitors of human choline transporter CHT; High affinity choline transporter 1 (Homo sapiens), Q9GZV3; CHT-expressing cells, membrane potential dye, choline response; active compounds read low; B-score at 10 µM; 310,000 tested, 0.86% active; AID 488975, 2010;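 active = B-score over 3 SD under the library average, and starting fluorescence ratio not unusually high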;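 also: choline stimulus applied at its EC90 after an EC20 pre-addition; B-score computed on integrated fluorescence ratio after choline addition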
VLA-4 inh: inhibition in human VLA-4 binding assay, primary screen, VLA-4 allosteric modulator project, MLPCN library, flow cytometry, VLA-4 expressing cells; 330,000 tested, 0.2% active; ligand binding flow cytometry; AID 2557, 2010; inhibition, % (about 7 µM as worked out from the volumes in the protocol); Integrin alpha-4 (Homo sapiens), P13612; in the data active = inhibition above about 50%
T cell modulator: modulators of CD8 T cell-vesicle binding, primary screen, mouse 2C CD8+ T cells, flow cytometry | 330,000 tested, 0.068% active | response (vesicle binding), % at 7 µM | AID 2052, 2009 | 2C CD8+ T cell-vesicle binding; active compounds read low;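 active = response, share of CD8 T cells binding vesicles, and their 90th percentile fluorescence all below set limits, cut at about 80% in these data, passing the limit was not always enough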;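 also: values below 100% mean blocked vesicle binding to the CD8+ T cells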
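Material: 2C TCR transgenic mouse naive CD8+ T cells, MACS-purified. Also added: QL9-charged Drosophila Ld/ICAM-1/B7-1 vesicles. Timing: binding 1.5 h at 37 °C. Measured by: high-throughput flow cytometry with anti-B7-1 and anti-CD8 staining. Read-out: percent CD8+ FL2 mean versus row control. Controls: Unloaded micro-vesicles (low), QL9 vesicles with 0.7% DMSO (high).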
CHT activ conf: CHT activators, confirmation, cell-based, membrane potential dye, duplicate; shares compounds with CHT PAM; CHT-expressing cells, membrane potential dye fluorescence (FDSS); % of choline EC20–EC90 response window; HEK293 expressing CHT LV-AA mutant; choline added at its EC20; activation, % at 10 µM; AID 504833, 2011; 2,500 tested, 91% active;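 active = primary screen active, with duplicate mean activation above negative control mean plus 3 SD, cut at about 11% in these data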
HEK293 MP dye: membrane potential response in parental HEK293 cells, counter-screen for CHT activator project, cell-based, membrane potential dye; ratio readout change at 10 µM, hits read low; membrane potential dye fluorescence (FDSS); measured after EC20 choline addition; AID 623908, 2012; shares compounds with CHT PAM; 2,500 tested, 62% active;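 active = duplicate-averaged ratio beyond 3 SD from buffer wells, up or down, though filed actives are nearly all decreases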
The depositor's hits bear a star; i = inactive; / = no result shown. Most compounds without a hit are left out; they make up all but 1.5% or so of the library.

SMILES	CHT PAM	CHT inh	VLA-4 inh	T cell modulator	CHT activ conf	HEK293 MP dye
O=C(NC(CC(=O)N1CCCC(C(F)(F)F)C1)c1ccccc1)c1ccccc1Cl (centres undefined)	i	i	11.0	273.9	/	/
CCCc1nc2ccccc2c(C(=O)OC(C)C(=O)NCc2ccc3c(c2)OCO3)c1CC (centres undefined)	7.71*	i	18.3	278.6	35.8*	i
CCOC(=O)c1sc2nc(SCC#N)n(CCCN3CCCC3=O)c(=O)c2c1C	i	i	13.3	192.0	21.3*	i
CN(C)C(/C=C/Nc1ccc([N+](=O)[O-])cc1)=C(C#N)C#N	7.08*	i	4.2	270.4	29.9*	-54.8*
CCCc1cc(=O)[nH]c(SCC(=O)Nc2cccc3ccccc23)n1	i	i	6.5	379.9	/	/
CC(=O)Oc1ccc(Cl)cc1/C=C/c1cc(OC(C)=O)c2ccccc2n1	i	i	-35.5	249.0	/	/
O=C1CCC(c2ccc(-n3ccnc3)cc2)=NN1	7.33*	i	-5.7	313.4	23.2*	-28.2*
Cc1cc(Nc2cccc([N+](=O)[O-])c2)c2cccc(C)c2n1	i	i	3.4	811.8	42.0*	-52.3*
CCC1CCCCN1CCCNC(=O)c1ccc2nc(N3CCCCC3)sc2c1 (centres undefined)	i	i	0.1	222.7	/	/
COC1=C(Nc2ccc(C)cc2)C(=O)c2ccccc2C1=O	i	i	-5.8	142.3	/	/
CN(Cc1ccccc1)C(=O)c1cc(=O)[nH]c2ccccc12	i	i	6.7	543.6	/	/
COc1ccc(CNC(=O)COC(=O)c2ccc(S(=O)(=O)NCc3ccco3)cc2)cc1	/	/	-4.0	275.2	/	/
CC1CCCCC1NC(=O)CN1CCN(S(=O)(=O)c2ccc(Br)s2)CC1 (centres undefined)	/	/	7.5	327.6	/	/
CC(=O)c1ccc(NC(=O)NNS(=O)(=O)c2ccc([N+](=O)[O-])cc2)cc1	i	i	20.8	462.3	/	/
CC[n+]1c(/C=C/Nc2ccccc2)sc2ccccc21	i	i	-318.7	238.3	46.1*	-50.8*
Cc1nc2c(C)cccc2c2c1CCN2c1ccccc1F	i	i	5.6	355.3	46.7*	-53.8*
O=C(Cc1ccc(Cl)cc1)Nc1ccc(S(=O)(=O)Nc2cnc3ccccc3n2)cc1	i	i	-0.7	145.1	/	/
CN1CCN(C(=O)CSc2nc(-c3ccncc3)ccc2C#N)CC1	8.05*	i	2.3	262.9	44.2*	-36.6*
Cc1sc2nc3ccc(NCc4ccco4)nn3c(=O)c2c1C	6.58*	i	29.0	308.5	12.0*	-36.5*
CC[n+]1c(/C=C(\C)SC)sc2ccccc21	7.35*	i	-5.8	364.6	58.3*	-24.8*
CC1CCN(Cc2nnnn2CCCC(=O)NCCc2cnn(C)c2)CC1	i	i	-2.4	344.6	/	/
COc1cc2cc[n+](Cc3ccc([N+](=O)[O-])cc3)cc2cc1OC	7.11*	i	10.3	174.5	71.0*	-79.5*
CC1CN(CCc2ccccc2)c2nc3c(c(=O)n(CC(N)=O)c(=O)n3C)n2C1 (centres undefined)	i	i	-4.0	379.3	/	/
Cc1cc(C)nc(/N=C(\N)Nc2cccc([N+](=O)[O-])c2)n1	i	i	0.8	i	27.8*	-45.9*
O=C(NCCS(=O)(=O)N1CCCCC1)c1ccc2c(c1)OCO2	i	i	-13.9	457.8	/	/
SMILES	CHT PAM	CHT inh	VLA-4 inh	T cell modulator	CHT activ conf	HEK293 MP dye
CCOC(=O)c1c(NC(=O)COc2cccc3c2CCN(C)C3=O)sc2c1CCC2	i	i	9.7	302.7	25.2*	i
COc1cccc2c3c(c(C)nc12)CC(C)O3 (centres undefined)	9.94*	i	-12.4	268.7	52.8*	-69.5*
Cc1c(OCc2ccc(C(=O)O)o2)ccc2c3c(c(=O)oc12)CCC3	i	i	-18.1	413.3	38.9*	-25.5*
CCCN(CCC)CCCNC(=O)c1cn(C)c2ccc(S(=O)(=O)N(C)C3CCCCC3)cc2c1=O	i	i	4.6	254.0	/	/
CCc1ccc(NC(=O)CSc2nc3ccccc3c(=O)n2CCCN2CCC(C)CC2)cc1	i	i	-0.5	262.1	17.2*	i
Cn1c(=O)c(C(=O)c2ccc(S(C)(=O)=O)c(Cl)c2Cl)c(O)c2ccccc21	i	i	0.5	401.6	/	/
CN1CCN(c2ccccc2NC(=O)c2ccc(N3CCCC3)c([N+](=O)[O-])c2)CC1	i	i	0.0	151.1	17.7*	-44.2*
CN(C)C(/C=C/Nc1ccc(Br)cc1)=C(C#N)C#N	7.31*	i	2.0	286.3	20.0*	-50.1*
COCc1ccc(C(=O)NC2CCCc3c2cnn3-c2ccc(C)c(C)c2)o1 (centres undefined)	i	i	-0.3	314.1	/	/
C(=N\Nc1nn2cnnc2c2ccccc12)/c1ccco1	i	i	-2.7	329.6	35.4*	-28.1*
C#CCOCCOCCOCCNc1nc(N2CCN(C(=O)[C@H](CCCCN)n3cc([C@@H](N)C(C)CC)nn3)CC2)nc(N2CCN(C(=O)[C@H](CCCCN)n3cc([C@@H](N)CC(C)C)nn3)CC2)n1 (some centres undefined)	6.52*	i	-6.7	782.9	38.1*	-37.1*
COc1ccc(NC(=O)N(C)C[C@H]2Oc3ccc(NC(=O)NC4CCCCC4)cc3C(=O)N([C@H](C)CO)C[C@@H]2C)cc1	/	/	8.8	611.9	/	/
CCCn1c2c(c(=N)c3c1CCC3)CCC2	6.55*	i	-3.6	359.8	58.6*	-52.1*
Cc1ccc(NC(=O)COc2cccc(-n3cnnn3)c2)cc1[N+](=O)[O-]	i	i	6.3	333.3	/	/
CCN(CC)c1nc(N2CCN(C)CC2)nc2ccccc12	i	i	-7.7	229.3	60.1*	-57.6*
Cn1c(=O)c(=O)n(C)c2cc(S(=O)(=O)N3CCC(N4CCCCC4)CC3)ccc21	10.4*	i	-14.4	289.3	76.7*	-76.6*
Cc1nc(C(=O)N/N=C/c2[nH]ncc2Br)cs1	i	i	-0.2	295.6	/	/
Cn1c(=O)n(C)c2cc([N+](=O)[O-])c(N3CCN(S(C)(=O)=O)CC3)cc21	i	i	9.3	433.6	/	/
CC(C)c1ccc(/C=C/C2=NNC(=O)CC2)cc1	i	i	-10.0	231.9	/	/
CN1CCc2c(n(CC(O)CN3CCN(CCO)CC3)c3ccccc23)C1=O (centres undefined)	i	i	-2.9	154.7	/	/
Cn1c(=O)n(C)c2cc([N+](=O)[O-])c(N3CCN(CCO)CC3)cc21	9.31*	i	-0.1	852.8	52.9*	-69.7*
Cc1ccc(S(=O)(=O)N(C)C[C@@H]2Oc3ccc(NC(=O)CCC(F)(F)F)cc3CC(=O)N([C@@H](C)CO)C[C@@H]2C)cc1	/	/	-20.8	549.4	/	/
